Measured values from ChEMBL document CHEMBL1145815, “SYNOPSIS: SYNthesize and OPtimize System in Silico” (J Med Chem, 2003).

Columns and labels:
[1] = Logarithm of inhibitory concentration against HIV-induced cytopathogenicity in MT-4 cell cultures; format: functional, cell-based; settings: Human immunodeficiency virus 1, MT4
Method in brief: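 Protection of MT-4 cell cultures against HIV-induced cytopathogenicity. Reduction of yellow MTT to blue formazan by mitochondrial dehydrogenases of metabolically active cells is read spectrophotometrically in HIV- and mock-infected cultures. IC50 is the concentration giving 50% protection against HIV-induced cytopathogenicity. CC50 is the concentration killing half the cells in mock-infected cultures.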

MT4 = test: Logarithm of cytotoxic concentration that causes half of the cells to die in mock-infected MT-4 cell cultures; format: functional, Homo sapiens
Method in brief: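 Mock-infected MT-4 cell cultures exposed to compound; viability read spectrophotometrically as mitochondrial dehydrogenase reduction of yellow MTT to blue formazan in metabolically active cells. CC50 taken as the concentration killing half the cells, run alongside HIV-infected cultures.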

Structure (SMILES) | IC50 [1] [µM] | pCC50 (MT4)
CC(NCCc1cccs1)c1cc(C#N)ccc1O (centres undefined) | > 100 | <4
O=C1NCCCC1C(=O)NNC(=S)Nc1cc(Cl)cc(Cl)c1 (centres undefined) | > 50.1 | 4.3
COC(C/N=C(\S)Nc1c(Br)cc(Cl)cc1Br)OC | 25.1 | <4
CSc1cccnc1C(=O)NCc1ccc(N)cc1 | 39.8 | <4
N#Cc1ccc(O)c(NC(=O)Nc2cccc(F)c2)c1 | > 100 | <4
COc1cccc(CC/N=C(\S)Nc2ccc(C#N)cc2)c1 | 1.58 | 4.3
NC(=O)N/N=C\c1cc(Cl)ccc1Nc1cccc(Cl)c1 | 2.51 | <4
CC(Nc1ncccc1C(N)=O)c1cccc(Cl)c1 (centres undefined) | 12.6 | <4
CCCc1cc(O)nc(SCC(C)(C)c2ccccc2)n1 | 15.8 | <4.3
S=C(NCc1ccc(Cl)c(Cl)c1)Nc1cccnc1 | > 39.8 | 4.4
CC(C)n1c(O)nnc1Sc1cccc(C(F)(F)F)c1 | 79.4 | <4
CC(C)(C)c1nc(COc2ccc(C(N)=O)c(O)c2)no1 | > 100 | <4
O=C(N/N=C(\S)Nc1cc(Cl)cc(Cl)c1)c1ccccc1F | > 7.94 | 5.1
O=C(Cc1ccc(I)cc1)Nc1ncccc1O | > 100 | <4
NC(=O)N/N=C\c1ccccc1NCc1ccccn1 | 6.31 | <4
Oc1cc(O)cc(CNc2cc(Cl)c(Cl)c(Cl)c2)c1 | > 50.1 | 4.3
O=C(Nc1cccnc1)Nc1nc(Cl)ccc1Cl | 31.6 | <4
